Assay results published in ChEMBL document CHEMBL3352128, “Design, synthesis and biological evaluation of thienopyridinones as Chk1 inhibitors” (Bioorg Med Chem, 2014).
The source made the active and inactive calls. No cut-off for these calls is given here.

Assays:
[1] = target: T1, Serine/threonine-protein kinase Chk1 (Homo sapiens, UniProt O14757); experiment: Inhibition of Chk1 (unknown origin) by luminescent ADP-Glo assay
T1 sequence (O14757 whole entry): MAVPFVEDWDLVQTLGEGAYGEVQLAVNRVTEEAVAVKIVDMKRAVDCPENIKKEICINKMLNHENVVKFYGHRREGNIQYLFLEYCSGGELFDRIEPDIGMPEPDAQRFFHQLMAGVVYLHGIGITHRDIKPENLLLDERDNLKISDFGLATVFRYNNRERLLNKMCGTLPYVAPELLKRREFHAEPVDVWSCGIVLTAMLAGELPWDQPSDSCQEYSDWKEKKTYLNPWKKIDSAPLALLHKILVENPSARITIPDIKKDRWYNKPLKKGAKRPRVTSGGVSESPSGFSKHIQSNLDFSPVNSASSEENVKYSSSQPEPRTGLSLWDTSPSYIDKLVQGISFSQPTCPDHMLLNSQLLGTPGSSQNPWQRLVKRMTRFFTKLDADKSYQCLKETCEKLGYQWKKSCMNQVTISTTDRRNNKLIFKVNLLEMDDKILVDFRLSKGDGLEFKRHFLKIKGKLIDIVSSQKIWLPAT

CDK2/Cyclin A2 = CDK2/Cyclin A2 (Homo sapiens, UniProt P24941); experiment: Inhibition of CDK2/cyclin A (unknown origin) by HTRF kinase assay; format: protein-complex assay
Summary of the method: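 CDK2/cyclin A was purchased enzyme, tested with an HTRF kinase assay kit. Compounds were first screened at 1 µg/mL final, and those giving more than 40% inhibition were taken forward to IC50.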

Aurora kinase A = target: T2, Aurora kinase A (Homo sapiens, UniProt O14965); experiment: Inhibition of Aurora A (unknown origin) expressed in Escherichia coli by ZLYTETM assay
T2 sequence (O14965 whole entry): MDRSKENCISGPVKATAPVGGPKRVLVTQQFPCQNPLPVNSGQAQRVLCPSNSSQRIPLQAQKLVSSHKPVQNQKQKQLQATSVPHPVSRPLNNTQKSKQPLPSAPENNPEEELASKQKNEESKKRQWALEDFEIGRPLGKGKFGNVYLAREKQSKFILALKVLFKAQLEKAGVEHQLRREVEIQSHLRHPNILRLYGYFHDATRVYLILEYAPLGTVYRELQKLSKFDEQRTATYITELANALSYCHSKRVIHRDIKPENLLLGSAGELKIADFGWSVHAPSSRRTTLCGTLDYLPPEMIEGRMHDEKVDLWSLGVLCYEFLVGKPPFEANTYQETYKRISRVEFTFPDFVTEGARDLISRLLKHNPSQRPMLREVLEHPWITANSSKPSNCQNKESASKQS
Summary of the method: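 Z'-LYTE kinase assay. Aurora A was recombinant protein expressed in E. coli. Compounds were first tested at 1 µg/mL final. Those giving more than 40% inhibition were taken further, with IC50 reported.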

Protein kinase C (PKC) = experiment: Inhibition of PKC (unknown origin) by Z'-LYTETM kinase assay; parameters: species or system Homo sapiens
Homo sapiens [2] = organism: Homo sapiens; experiment: Selectivity index, ratio of IC50 for CDK2/cyclinA (unknown origin) to IC50 for Chk1 (unknown origin)
Homo sapiens [3] = organism: Homo sapiens; experiment: Selectivity index, ratio of IC50 for Aurora A (unknown origin) to IC50 for Chk1 (unknown origin)
Homo sapiens [4] = organism: Homo sapiens; experiment: Selectivity index, ratio of IC50 for PKC (unknown origin) to IC50 for Chk1 (unknown origin)
RPMI8266 [5] = experiment: Cytotoxicity against human […] cells at 100 nM after 72 hrs by MTS assay; format: functional, cell-based
Summary of the method: (§1)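 RPMI 8226 myeloma cells were seeded at 5 × 10³ cells per well in 100 µL. They were treated with Chk1 inhibitor at 100 nM, with melphalan (1, 3 and 10 µM), or with both, for 72 h. MTS was then added at 0.5 mg/mL final for 2–4 h to read growth.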

RPMI8266 [6] = experiment: Potentiation of melphalan-induced cytotoxicity against human […] cells at 100 nM after 72 hrs by MTS assay; format: functional, cell-based; summary of the method: as §1

| SMILES | IC50 [1] [µM] | IC50 (CDK2/Cyclin A2) [µM] | IC50 (Aurora kinase A) [µM] | IC50 (Protein kinase C (PKC)) [µM] | Ratio IC50 (Homo sapiens [2]) | Ratio IC50 (Homo sapiens [3]) | Ratio IC50 (Homo sapiens [4]) | other results |
| --- | --- | --- | --- | --- | --- | --- | --- | --- |
| O=c1[nH]c2ccsc2c(NC2CCCNC2)c1-c1nc2ccccc2[nH]1 (stereo not given) | 0.00754 | 0.256 | 0.202 | 0.81406 | > 20 | > 20 | > 20 |  |
| O=c1[nH]c2sccc2c(N[C@H]2CCCNC2)c1-c1nc2ccccc2[nH]1 | 0.00522 | 0.852 | 0.495 | 0.52251 | > 20 | > 20 | > 20 |  |
| O=c1[nH]c2ccsc2c(NC2CCNC2)c1-c1nc2ccccc2[nH]1 (stereo not given) | 0.0247 |  |  |  |  |  |  |  |
| COc1ccc2[nH]c(-c3c(N[C@H]4CCCNC4)c4cc(Cl)sc4[nH]c3=O)nc2c1 | 0.00233 | 0.393 | 0.328 | 0.20448 | > 20 | > 20 | > 20 | Activity (RPMI8266 [5]): inactive; Activity (RPMI8266 [6]): Active |
| CNCCNc1c(-c2nc3ccccc3[nH]2)c(=O)[nH]c2sccc12 | > 10 |  |  |  |  |  |  |  |
| O=c1[nH]c2sc(Cl)cc2c(NC2CCNC2)c1-c1nc2ccccc2[nH]1 (stereo not given) | 0.041 |  |  |  |  |  |  |  |
| O=c1[nH]c2sc(Cl)cc2c(N[C@H]2CCCNC2)c1-c1nc2ccccc2[nH]1 | 0.00353 |  |  |  |  |  |  |  |
| O=c1[nH]c2sccc2c(N2CCC(CO)CC2)c1-c1nc2ccccc2[nH]1 | > 10 |  |  |  |  |  |  |  |
| COc1ccc2[nH]c(-c3c(NC4CN5CCC4CC5)c4cc(Cl)sc4[nH]c3=O)nc2c1 (stereo not given) | 0.00536 | 4.3 | 1.4 | 8.18603 | 100 | > 20 | 100 |  |
| O=c1[nH]c2sc(Cl)cc2c(NC2CCCNC2)c1-c1nc2ccccc2[nH]1 (stereo not given) | 0.00405 | 0.334 | 1.05 | 0.16889 | > 20 | > 20 | > 20 | Activity (RPMI8266 [5]): inactive; Activity (RPMI8266 [6]): Active |
| O=c1[nH]c2sccc2c(NC2CN3CCC2CC3)c1-c1nc2ccccc2[nH]1 (stereo not given) | 0.014 | 1.63 | > 10 | 1.00181 | 100 | > 20 | 100 |  |
| Cc1cc2c(NC3CCNC3)c(-c3nc4ccccc4[nH]3)c(=O)[nH]c2s1 (stereo not given) | 0.0232 |  |  |  |  |  |  |  |
| COC(=O)CCNc1c(-c2nc3ccccc3[nH]2)c(=O)[nH]c2sccc12 | > 10 |  |  |  |  |  |  |  |
| O=c1[nH]c2sccc2c(NC2CCNC2)c1-c1nc2ccccc2[nH]1 (stereo not given) | 0.0475 |  |  |  |  |  |  |  |
| O=c1[nH]c2sc(Cl)cc2c(NC2CN3CCC2CC3)c1-c1nc2ccccc2[nH]1 (stereo not given) | 0.00623 | 3.19 | > 10 | 2.01888 | 100 | > 20 | 100 | Activity (RPMI8266 [5]): inactive; Activity (RPMI8266 [6]): Active |
| O=c1[nH]c2sccc2c(NCCN2CCOCC2)c1-c1nc2ccccc2[nH]1 | > 10 |  |  |  |  |  |  |  |
| NCCNc1c(-c2nc3ccccc3[nH]2)c(=O)[nH]c2sccc12 | > 10 |  |  |  |  |  |  |  |
| O=c1[nH]c2sccc2c(NCCO)c1-c1nc2ccccc2[nH]1 | > 10 |  |  |  |  |  |  |  |
| O=c1[nH]c2sccc2c(NCC2CCNCC2)c1-c1nc2ccccc2[nH]1 | 0.116 |  |  |  |  |  |  |  |
| Cc1cc2c(NC3CCCNC3)c(-c3nc4ccccc4[nH]3)c(=O)[nH]c2s1 (stereo not given) | 0.00984 |  |  |  |  |  |  |  |
| O=c1[nH]c2sccc2c(N2CCOCC2)c1-c1nc2ccccc2[nH]1 | > 10 |  |  |  |  |  |  |  |
| O=c1[nH]c2sc(Br)cc2c(NC2CCNC2)c1-c1nc2ccccc2[nH]1 (stereo not given) | 0.0153 |  |  |  |  |  |  |  |
| NC(=O)Nc1cc(-c2cccc(F)c2)sc1C(=O)N[C@H]1CCCNC1 |  |  |  |  |  |  |  | Activity (RPMI8266 [5]): inactive; Activity (RPMI8266 [6]): Active |
| O=c1[nH]c2sc(Br)cc2c(NC2CCCNC2)c1-c1nc2ccccc2[nH]1 (stereo not given) | 0.00483 | 0.246 | 1.59 | 0.39271 | > 20 | > 20 | > 20 |  |
| O=c1[nH]c2sccc2c(N2CCCCC2)c1-c1nc2ccccc2[nH]1 | > 10 |  |  |  |  |  |  |  |
| O=c1[nH]c2sccc2c(NC2CCCCC2)c1-c1nc2ccccc2[nH]1 | > 10 |  |  |  |  |  |  |  |
| O=c1[nH]c2sccc2c(NC2CCNCC2)c1-c1nc2ccccc2[nH]1 | 0.00994 |  |  |  |  |  |  |  |
| O=c1[nH]c2sccc2c(NC2CCCNC2)c1-c1nc2ccccc2[nH]1 (stereo not given) | 0.0156 | 0.849 | 0.791 | 0.69585 | > 20 | > 20 | > 20 |  |
| CN(C)CCNc1c(-c2nc3ccccc3[nH]2)c(=O)[nH]c2sccc12 | 0.178 |  |  |  |  |  |  |  |
